Laboratory results from paper PMC6981055 (Biochemical pharmacology, 2019).
Converted amounts (≈) assume the structure as drawn. “Also recorded” adds a separate entry of the source.

Key:
[1] = molecular target: dCK (Homo sapiens, UniProt P27707); experiment: dCK activity in CEM tumors by [18F]CFA MicroPET/CT, PK-PD model; format: in vivo, NSG mice
Summary of the method: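 Male NSG mice bearing subcutaneous CEM tumors (250 mm3) received a single oral dose (5, 10 or 25 mg/kg) in lipid/surfactant vehicle, one time point per mouse (N=4 per time point). Mice were anesthetized and given 740 kBq [18F]CFA i.v. 3 h before imaging. MicroPET/CT acquisition ran 10 min with MAP reconstruction, co-registered CT and manual 3D tumor regions of interest. Modelled tumor concentrations were linked to the effect compartment; linear, Emax and sigmoid Emax fits were compared.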

[2] = format: in vivo, NSG mice
Summary of the method: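 Female NSG mice with subcutaneous CEM xenografts (from 50 mm3) given oral gavage at 10, 25 or 50 mg/kg in PEG-200:Transcutol:Labrasol:Tween-80 (5:3:1:1). One terminal plasma and tumor sample per mouse at 1, 3, 6, 9 and 24 h (n=5 per time point). Methanol extraction with internal standard, LC-MS/MS-MRM. Population model with gut depot, plasma and tumor compartments (ADVAN6, TRANS1), exponential inter-subject error and actual tumor volumes.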

[3] = system: CEM tumor xenografts; experiment: Growth inhibition of CEM tumor xenografts, DI-87 with thymidine, PK-PD model; format: in vivo; conditions: for Tumor growth, single agent: agent given alone
Summary of the method: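 NSG mice (8–12 weeks) carried subcutaneous CEM xenografts (2 × 10^6 cells, PBS/matrigel 50/50). Dosing began at 50 mm3: oral gavage QD or BID for 16–18 days (PEG-200:Transcutol:Labrasol:Tween-80, 5:3:1:1), plus thymidine 2 g/kg i.p. BID in saline. Controls: thymidine alone, compound plus saline, vehicle plus saline. Tumor size tracked (n=5). An Emax indirect-response PD model was linked to population PK tumor concentrations.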

[4] = system: CEM cells; experiment: Cell proliferation assay: rescue of CEM cells from gemcitabine; format: cell-based, human; conditions: CEM cells treated with gemcitabine with and without DI-87
Summary of the method: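 CEM cells plated at 1×10^3 cells/well, exposed to increasing gemcitabine concentrations (up to 10 μM) with or without 1 μM test compound for 72 hr. Viability read by CellTiter-Glo luminescence after 5 min at room temperature.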

[5] = molecular target: bovine serum albumin (BSA) (Bos taurus, UniProt P02769); experiment: Protein binding assessed by IC50 of dCK inhibitor in presence of BSA; format: in vitro ADME; conditions: 25 and 50 mg/mL BSA
Chain of bovine serum albumin (BSA) (P02769 25-607): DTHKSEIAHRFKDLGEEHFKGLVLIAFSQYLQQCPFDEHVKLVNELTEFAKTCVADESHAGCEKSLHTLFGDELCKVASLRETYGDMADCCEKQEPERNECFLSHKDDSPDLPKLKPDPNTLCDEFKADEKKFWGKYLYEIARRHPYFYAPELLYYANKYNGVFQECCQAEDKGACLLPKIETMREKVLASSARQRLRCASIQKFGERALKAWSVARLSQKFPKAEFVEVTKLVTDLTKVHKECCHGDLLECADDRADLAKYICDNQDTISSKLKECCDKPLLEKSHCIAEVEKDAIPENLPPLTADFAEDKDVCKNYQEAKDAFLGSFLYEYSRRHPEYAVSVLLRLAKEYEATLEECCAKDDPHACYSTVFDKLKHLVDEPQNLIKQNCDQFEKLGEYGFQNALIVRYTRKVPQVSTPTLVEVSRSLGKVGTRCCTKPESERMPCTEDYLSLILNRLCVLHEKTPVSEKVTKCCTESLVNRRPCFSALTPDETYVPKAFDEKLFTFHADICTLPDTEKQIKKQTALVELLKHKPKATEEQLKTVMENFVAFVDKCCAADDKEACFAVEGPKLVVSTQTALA
Summary of the method: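 IC50 was compared between the two BSA levels, with duplicate determinations (n=2) reported as mean±SD.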

[6] = sigmoid Emax indirect response model
[7] = oral 10, 25, 50 mg/kg, plasma-tumor population PK model
[8] = plasma-tumor population PK model

Chain of dCK (P27707 whole entry): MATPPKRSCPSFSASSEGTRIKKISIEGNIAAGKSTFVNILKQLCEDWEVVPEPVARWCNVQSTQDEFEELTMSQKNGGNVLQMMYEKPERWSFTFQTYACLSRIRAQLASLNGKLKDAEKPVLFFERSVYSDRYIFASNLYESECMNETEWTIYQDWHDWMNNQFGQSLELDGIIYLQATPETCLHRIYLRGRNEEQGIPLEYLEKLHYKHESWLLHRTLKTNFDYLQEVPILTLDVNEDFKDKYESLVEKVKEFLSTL

For COc1ccc(-c2nc([C@@H](C)Sc3nc(N)cc(N)n3)c(C)s2)cc1OCCN1CCOCC1 [DI-87, (R)-2-((1-(2-(4-methoxy-3-(2-morpholinoethoxy)phenyl)-5-methylthiazol-4-yl)ethyl)thio)pyrimidine-4,6-diamine], the EC50 [1] was 617 nM, the “Gamma (Hill coefficient), DCK inhibition PK-PD model” value [1, 6] was 58.6 and the “Kin, DCK inhibition PK-PD model” value [1, 6] was 0.76. For the same molecule, the “Kout, DCK inhibition PK-PD model” value [1, 6] was 0.12, the “Emax, DCK inhibition PK-PD model” value ([1]; sigmoid Emax indirect response model, linked to tumor concentrations) was 1.20 and the “dCK inhibition (PET)” value ([1]; single oral dose 5 mg/kg) was “minimal dCK inhibition with rapid recovery”. For the same molecule, the “dCK inhibition (PET)” value ([1]; single oral dose 10 mg/kg) was “full inhibition with recovery initiating at the 12 hr time point”, the “Earliest time of full dCK inhibition (PET)” value ([1]; single oral dose 25 mg/kg) was 3 h and the “Time to full recovery of dCK enzyme activity (PET)” value ([1]; single oral dose 25 mg/kg) was ≤ 36 h. For the same molecule, the “Half-life (plasma)” value ([2]; 0.693/(CL/V)) was 4.2 h, the half-life ([2]; female, NSG, mouse, plasma, oral, Half-life (plasma), 0.693/(CL/V)) was 4 h and the “KA (absorption constant)” value ([2]; fixed to the estimate from the plasma PK model) was 0.66 (FIXED) hr. The “Time of peak tumor concentration” value ([2]; oral 10, 25, 50 mg/kg, CEM tumor) was 3 to 9 h, the CL [2, 7] was 7.67 mL/min/kg and the “V (plasma volume of distribution)” value [2, 7] was 2.78 L/kg. The “Q (intercompartmental clearance plasma-tumor)” value [2, 8] was 0.075 mL/min/kg, the Scalar [2, 8] was 3.69 and the Tumor growth inhibition ([3]; DI-87 25 mg/kg BID oral with thymidine 2 g/kg i.p. BID, 25 mg/kg) was “Near complete growth inhibition; also recorded: maximal tumor growth inhibition”. The “Emax, Growth Inhibition PK-PD Model” value ([3]; Emax indirect response model, DI-87 with i.p. thymidine) was 1.06, the EC50 ([3]; Mus musculus, ip, read-out: EC50, Growth Inhibition PK-PD Model) was 3.63 µg/mL (≈ 7.22 µM) and the “Tumor growth, single agent” value ([3]; data not shown) was “tumor growth curves similar to the control; also recorded: essentially no ability to inhibit growth”. For the same molecule, the “Tolerability as a single agent” value ([3]; single agent, higher doses, data not shown) was “well tolerated at higher doses”, the “Prevention of gemcitabine cytotoxicity” value [4] was “fully prevented cytotoxicity following gemcitabine treatment” and the “Protein binding (IC50 in presence of BSA)” value [5] was “low protein binding; also recorded: retained its potency in the presence of albumin”. For the same molecule, the “Protein binding (IC50 in presence of BSA)” value ([5]; listed as (R)-DI-87) was “comparatively lower than its predecessor”.
In the case of Cc1cn([C@H]2C[C@H](O)[C@@H](CO)O2)c(=O)[nH]c1=O [thymidine, reference compound], the “Tumor growth, single agent” value ([3]; data not shown) is reported as “tumor growth curves similar to the control”.
